Test results from ChEMBL document CHEMBL4414643, “Pharmacokinetics of Phytocannabinoid Acids and Anticonvulsant Effect of Cannabidiolic Acid in a Mouse Model of Dravet Syndrome” (J Nat Prod, 2019).

Assays:
[1] = Cmax in anesthetized C57BL/6J mouse plasma at 5 mg/kg, ip administered as single dose measured upto 240 mins by LC-MS/MS analysis; assay type: ADME, organism-based; design: dose 5 mg/kg, route intraperitoneal
In short: (§1)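 Male and female mice (C57BL/6J or C57BL/6J x 129 F1), postnatal days 21-28, single i.p. injection at 10 mL/kg in vegetable oil or ethanol–Tween 80–saline (1:1:18). Blood taken by cardiac puncture under isoflurane at time points 15–240 min. Plasma and PBS brain homogenate extracted with ice-cold acetonitrile, diazepam internal standard, quantified by LC-MS/MS. Mean concentrations per time point (n = 3-5); noncompartmental analysis.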

[2] = Cmax in anesthetized C57BL/6J mouse brain at 5 mg/kg, ip administered as single dose measured upto 240 mins by LC-MS/MS analysis; assay type: ADME, organism-based; design: dose 5 mg/kg, route intraperitoneal; in short: as §1
[3] = Tmax in anesthetized C57BL/6J mouse plasma at 5 mg/kg, ip administered as single dose measured upto 240 mins by LC-MS/MS analysis; assay type: ADME, organism-based; in short: as §1
[4] = Tmax in anesthetized C57BL/6J mouse brain at 5 mg/kg, ip administered as single dose measured upto 240 mins by LC-MS/MS analysis; assay type: ADME, organism-based; in short: as §1
[5] = Half life in anesthetized C57BL/6J mouse plasma at 5 mg/kg, ip administered as single dose measured upto 240 mins by LC-MS/MS analysis; assay type: ADME, organism-based; in short: as §1
[6] = Half life in anesthetized C57BL/6J mouse brain at 5 mg/kg, ip administered as single dose measured upto 240 mins by LC-MS/MS analysis; assay type: ADME, organism-based; in short: as §1
[7] = AUC in anesthetized C57BL/6J mouse plasma at 5 mg/kg, ip administered as single dose measured upto 240 mins by LC-MS/MS analysis; assay type: ADME, organism-based; design: dose 5 mg/kg, time < 4 hr, route intraperitoneal; in short: as §1
[8] = AUC in anesthetized C57BL/6J mouse brain at 5 mg/kg, ip administered as single dose measured upto 240 mins by LC-MS/MS analysis; assay type: ADME, organism-based; design: time < 4 hr, dose 5 mg/kg, route intraperitoneal; in short: as §1
[9] = Ratio of drug level in anesthetized C57BL/6J mouse brain to plasma at 5 mg/kg, ip administered as single dose measured upto 240 mins by LC-MS/MS analysis; assay type: ADME, organism-based; settings: read-out: BPR; in short: as §1
[10] = Drug metabolism in plasma of anesthetized C57BL/6J mouse assessed as decrease in decarboxylation of parent compound at 5 mg/kg, ip by LC-MS/MS analysis; assay type: ADME, organism-based; settings: in vivo
In short: (§2)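 Mice aged 21-28 days postnatal received one i.p. dose (10 mL/kg), and plasma and brain were sampled at 15–240 min. Decarboxylated neutral cannabinoids were measured by LC-MS/MS against known standards, alongside the parent acid.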

[11] = Drug metabolism in brain of anesthetized C57BL/6J mouse assessed as decrease in decarboxylation of parent compound at 5 mg/kg, ip by LC-MS/MS analysis; assay type: ADME, organism-based; settings: in vivo; in short: as §2
[12] = Dissociation constant, pKa of compound; assay type: physicochemical
[13] = Partition coefficient, log P of compound; assay type: physicochemical; settings: octanol/water
[14] = Ratio of drug level in anesthetized C57BL/6J mouse brain to plasma at 10 mg/kg, ip administered as single dose measured upto 240 mins by LC-MS/MS analysis; assay type: ADME, organism-based; settings: read-out: BPR; in short: as §1
[15] = Cmax in anesthetized C57BL/6J mouse plasma at 10 mg/kg, ip administered as single dose measured upto 240 mins by LC-MS/MS analysis; assay type: ADME, organism-based; design: dose 10 mg/kg, route intraperitoneal; in short: as §1
[16] = Cmax in anesthetized C57BL/6J mouse brain at 10 mg/kg, ip administered as single dose measured upto 240 mins by LC-MS/MS analysis; assay type: ADME, organism-based; design: dose 10 mg/kg, route intraperitoneal; settings: in vivo, 4 h; in short: as §1
[17] = Tmax in anesthetized C57BL/6J mouse plasma at 10 mg/kg, ip administered as single dose measured upto 240 mins by LC-MS/MS analysis; assay type: ADME, organism-based; in short: as §1
[18] = Tmax in anesthetized C57BL/6J mouse brain at 10 mg/kg, ip administered as single dose measured upto 240 mins by LC-MS/MS analysis; assay type: ADME, organism-based; in short: as §1
[19] = Half life in anesthetized C57BL/6J mouse plasma at 10 mg/kg, ip administered as single dose measured upto 240 mins by LC-MS/MS analysis; assay type: ADME, organism-based; in short: as §1
[20] = Half life in anesthetized C57BL/6J mouse brain at 10 mg/kg, ip administered as single dose measured upto 240 mins by LC-MS/MS analysis; assay type: ADME, organism-based; in short: as §1
[21] = AUC in anesthetized C57BL/6J mouse plasma at 10 mg/kg, ip administered as single dose measured upto 240 mins by LC-MS/MS analysis; assay type: ADME, organism-based; design: time < 4 hr, dose 10 mg/kg, route intraperitoneal; in short: as §1
[22] = Drug uptake in plasma of anesthetized C57BL/6J mouse at 10 mg/kg, ip by LC-MS/MS analysis; assay type: ADME, organism-based; settings: in vivo; in short: as §2
[23] = Drug metabolism in brain of anesthetized C57BL/6J mouse at 10 mg/kg, ip by LC-MS/MS analysis; assay type: ADME, organism-based; settings: in vivo; in short: as §2
[24] = Drug uptake in plasma of anesthetized C57BL/6J mouse assessed as purity of compound at 10 mg/kg, ip by LC-MS/MS analysis; assay type: ADME, organism-based; settings: in vivo; in short: as §2

| Structure (SMILES) | Cmax [1] [ng/mL] | Tmax [3] [min] | half-life [5] [min] | AUC at 4 h [7] [ng·h/mL] | Drug metabolism [10] | Drug metabolism [11] | pKa [12] | logP [13] | further results |
| --- | --- | --- | --- | --- | --- | --- | --- | --- | --- |
| C=C(C)[C@@H]1CCC(C)=C[C@H]1c1c(O)cc(CCC)c(C(=O)O)c1O | 21000 | 15 | 49 | 24800 | Metabolite_Notdetected | Metabolite_Notdetected | 2.91 | 5.94 | Cmax ([2]; C57BL/6J, brain, read-out: Cmax): 800 ng/mL; Tmax [4]: 30 min; half-life [6]: 19 min; AUC at 4 h [8]: 550 ng·h/mL; Kp at 4 h [9]: 0.02 |
| CCCc1cc(O)c(C/C=C(\C)CCC=C(C)C)c(O)c1C(=O)O |  |  |  |  |  |  | 2.92 | 6.46 | Kp at 4 h [14]: 0.04; Cmax [15]: 34400 ng/mL; Cmax [16]: 3.8 ng/mg; Tmax [17]: 15 min; Tmax [18]: 1.5 h; half-life [19]: 204 min; half-life [20]: 29 min; AUC at 4 h [21]: 199 µg·h/mL; Drug uptake [22]: 0.2%; Drug metabolism [23]: Metabolite_Notdetected; Drug uptake [24]: 97% |
| CCCCCc1cc2c(c(O)c1C(=O)O)C=CC(C)(CCC=C(C)C)O2 (stereo not given) | 3300 | 30 | 24 | 2880 | Metabolite_Notdetected | Metabolite_Notdetected | 2.87 | 6.91 | Cmax ([2]; in vivo, 4 h, BLD = below limit of detection): Bld |
